Read-outs that look alike come from different tables or passages of the source.
Assays:
advanced GIST = conditions: cited from earlier work
[1] = Plasma pharmacokinetics, cycle 1; assay type: in vivo, human
Method in brief: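 Patients with advanced GIST took an oral pan-FGFR kinase inhibitor (test compound) once daily at escalating dose levels (25–125 mg), with a second oral tyrosine kinase inhibitor at 400 mg once daily, in 28-day cycles. Blood was sampled at prespecified cycle 1 timepoints. Plasma parent drug, partner drug and its active metabolite were measured by validated LC-MS/MS.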

[2] = tested on: patients with imatinib refractory advanced GIST; assay: Safety and tolerability, DLT and MTD; conditions: schedule A, in combination with 400mg of imatinib
[3] = second and third line options in GIST
[4] = dose level −1 (BGJ398 50mg qd, imatinib 400mg qd), day 1, n=1

CNC(=O)c1cc(Oc2ccc(NC(=O)Nc3ccc(Cl)c(C(F)(F)F)c3)c(F)c2)ccn1 [regorafenib]
median PFS (advanced GIST; [3]): 4–6 months | response rate (advanced GIST; [3]): 4–7%

Cc1ccc(NC(=O)c2ccc(CN3CCNCC3)cc2)cc1Nc1nccc(-c2cccnc2)n1 [CGP 74588]
Concentration of metabolite day 1 24hr ([1]; dose level 1 (BGJ398 75mg qd, imatinib 400mg qd), n=9, mean): 149 (56 – 395) ng/mL | Concentration of metabolite day 1 24hr ([1]; dose level 2 (BGJ398 100mg qd, imatinib 400mg qd), n=1): 1040 ng/mL | Concentration of metabolite day 1 24hr ([1]; dose level −1 (BGJ398 50mg qd, imatinib 400mg qd), n=3, mean): 54 (26 – 84) ng/mL | Concentration of metabolite day 1 24hr ([1]; dose level −2 (BGJ398 25mg qd, imatinib 400mg qd), n=3, mean): 131 (67 – 209) ng/mL

CCN1CCN(c2ccc(Nc3cc(N(C)C(=O)Nc4c(Cl)c(OC)cc(OC)c4Cl)ncn3)cc2)CC1 [BGJ398]
AUC (0–24h) ([1]; dose level 1 (BGJ398 75mg qd, imatinib 400mg qd), day 1, n=9, mean): 487 (32 – 1153) h x ng/mL | AUC (0–24h) ([1]; dose level 2 (BGJ398 100mg qd, imatinib 400mg qd), day 1, n=1): 309 h x ng/mL | AUC (0–24h) [1, 4]: 25 h x ng/mL | Tmax [1, 4]: 4 h | Tmax ([1]; human, plasma, oral): 5 h | maximum tolerated dose (dose level −1) [2]: 50 mg

Cc1ccc(NC(=O)c2ccc(CN3CCN(C)CC3)cc2)cc1Nc1nccc(-c2cccnc2)n1 [imatinib]
objective response rate (advanced GIST; first-line, advanced GIST): approximately 50% | overall disease control rate (advanced GIST; first-line, advanced GIST): 80% | median progression free survival (advanced GIST; following initiation of imatinib therapy): 20–24 months | median PFS (advanced GIST; imatinib re-challenge): 1.8 months | median PFS, 95% CI (advanced GIST; imatinib re-challenge): 1.7–3.6 months

CCN(CC)CCNC(=O)c1c(C)[nH]c(/C=C2\C(=O)Nc3ccc(F)cc32)c1C [sunitinib]
median PFS (advanced GIST; [3]): 4–6 months | response rate (advanced GIST; [3]): 4–7%
